# Gli-Sufu antag = Gli-Sufu pathway antagonists, primary screen, luciferase luminescence, Sufu-KO-LIGHT cells, uHTS; 340,000 tested, 0.74% active; AID 588413, 2011; inhibition, % at 5 µM; Sufu-KO-LIGHT fibroblasts, Gli luciferase reporter luminescence;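 active = inhibition above about 55%, limit read from the data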
# NR2E3 ag-1 = NR2E3 agonists in two-hybrid cells, primary screen, cell-based, luminescence, CHO-S, Gal4-NCOR/VP16-NR2E3. Photoreceptor-specific nuclear receptor (Homo sapiens), Q9Y5X4. inhibition of corepressor binding, % at 3.98 µM. luciferase. 360,000 tested, 0.35% active. AID 602229, 2012;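 active = inhibition above the mean of all tested compounds plus 3 SD, cut at about 70% in these data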;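 also: higher means lower luciferase signal from less NR2E3 corepressor binding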
# Target sequence (Q9Y5X4 whole entry, looked up, the tested form may be a part): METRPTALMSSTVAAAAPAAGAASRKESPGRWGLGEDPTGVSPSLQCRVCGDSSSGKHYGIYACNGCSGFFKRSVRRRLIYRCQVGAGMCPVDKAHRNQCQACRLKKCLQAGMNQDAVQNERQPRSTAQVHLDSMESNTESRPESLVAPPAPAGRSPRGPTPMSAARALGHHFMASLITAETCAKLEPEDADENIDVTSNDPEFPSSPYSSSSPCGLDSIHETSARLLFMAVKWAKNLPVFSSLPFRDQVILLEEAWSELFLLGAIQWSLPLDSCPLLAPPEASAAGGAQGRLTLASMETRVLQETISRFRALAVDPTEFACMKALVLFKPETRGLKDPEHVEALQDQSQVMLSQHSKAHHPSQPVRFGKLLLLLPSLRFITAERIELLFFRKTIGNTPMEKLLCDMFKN
# 697 NFkB inh = inhibitors of PMA/ionomycin-induced NF-kB reporter, 697 cells, primary screen, B-cell NF-kB inhibitor project, cell-based, luminescence, uHTS; 697 B-cell NF-kB luciferase reporter, 16 h; inhibition, % at 4 µM; 330,000 tested, 0.33% active; in the data active = inhibition above about 35%
# NR2E3 ag-2 = inhibitors of NR2E3-RetCOR corepressor binding, primary screen, NR2E3 agonist project, biochemical, TR-FRET, GST-NR2E3, biotin-RetCOR; 1536-well; inhibition of corepressor binding, % at 4.78 µM; 320,000 tested, 0.12% active; AID 2300, 2010;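 active = percent inhibition above the cutoff of mean plus 3 SD of all tested compounds, set per screening campaign, cut at about 20% in these data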
#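 Format: 1536-well format; test system: GST-NR2E3 and biotin-RetCOR proteins; read-out basis: percent inhibition of TR-FRET ratio; timing: 5 h incubation at 4 °C; detection: time-resolved FRET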
# GalR3 antag = GalR3 antagonists in HEK293 cells, primary screen, cell-based, fluorescence readout; inhibition, % at 3 µM; HEK293 GalR3-CNG cAMP membrane potential fluorescence; galR3 body fused to GalR1 C-terminus; AID 651719, 2012; 360,000 tested, 0.44% active; Galanin receptor type 3 (Homo sapiens), O60755;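 active = inhibition above the screen-wide average plus 3 SD, cut at about 13% in these data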;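 also: forskolin and galanin both at EC90 stimulate the cells; cAMP rise reported by CNG channel membrane potential dye signal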
# Jurkat NFkB inh = inhibitors of induced NF-kB luciferase reporter, primary screen, TCR NF-kB activation inhibitor project, cell-based, luminescence, uHTS | Jurkat, PMA/ionomycin-induced NF-kB luciferase reporter | inhibition, % at 4 µM | 330,000 tested, 0.53% active; in the data active = inhibition above about 50%
# NR2E3 ag confirm = NR2E3 agonist confirmation in cells, cell-based, luminescence, CHO-S two-hybrid; inhibition, % at 3.98 µM; shares compounds with NR2E3 ag-1; CHO-S mammalian two-hybrid NR2E3-NCOR, luciferase luminescence; 2,300 tested, 51% active; AID 624378, 2012;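 active = average inhibition above a cutoff equal to the mean inhibition of all tested compounds plus one SD, cut at about 70% in these data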
# GAL4-VP16 luc = GAL4-VP16 reporter modulators, confirmation, counter-screen for NR2E3 agonist project, cell-based, luminescence, CHO-S, high throughput. shares compounds with NR2E3 ag-1. CHO-S GAL4-VP16 luciferase reporter. inhibition, % at 3.98 µM. 2,300 tested, 29% active. AID 624379, 2012;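 active = mean inhibition above a cutoff equal to the average over all tested compounds plus one standard deviation, cut at about 70% in these data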;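 also: luciferase from a UAS reporter driven by GAL4-VP16 transactivation; higher means less reporter light so more repression of VP16 activity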
# A number is an active result; i = inactive; nt = no result shown. Shown are actives, neighbours in structure and some others; about 1.8% of the full set was active somewhere.
SMILES,Gli-Sufu antag,NR2E3 ag-1,697 NFkB inh,NR2E3 ag-2,GalR3 antag,Jurkat NFkB inh,NR2E3 ag confirm,GAL4-VP16 luc
CCN(CC)C(=O)c1cccc(-c2csc(C(C)(O)c3ccc(F)c(F)c3)n2)c1 (stereo not drawn),nt,i,nt,nt,nt,nt,i,i
CC(c1ccc(Cl)cc1)N(CCN(C)C)c1ccccn1 (stereo not drawn),nt,nt,nt,nt,i,nt,nt,nt
CCCN1CCN(CCCNC(=O)c2ccc3nc(N4CCC(C)CC4)sc3c2)CC1,nt,i,i,i,i,i,nt,nt
CCOC(=O)c1ccc(S(=O)(=O)Nc2ccc3cn[nH]c3c2)cc1,i,i,i,i,i,i,i,i
O=C(Nc1nnc(-c2cccs2)o1)c1cc(-c2ccccc2)nc2ccccc12,i,71,i,i,i,i,99,i
O=S(=O)(c1ccc(Br)cc1)N1CCN(c2cc(-c3ccccc3)nc3ncnn23)CC1,i,i,i,i,nt,i,nt,nt
COc1cccc2c1C(=O)c1c(O)c3c(c(O)c1C2=O)CC(O)(C(C)=O)CC3OC1CC(N(C)C)C(O)C(C)O1 (stereo not drawn),68.7,88.5,nt,nt,i,nt,99.8,i
O=C1NC(=S)SC1=Cc1ccccc1Br,i,74,nt,nt,i,nt,95,72
O=C(CN(c1ccc(Br)cc1)S(=O)(=O)c1ccc(Cl)c([N+](=O)[O-])c1)NCC1CCCO1 (stereo not drawn),i,i,nt,nt,i,nt,nt,nt
O=C(O)CCCC(=O)OCCCc1cc2ccccc2c(=O)o1,nt,nt,nt,nt,i,nt,nt,nt
CC(=O)c1c(C)oc2ccc(N(C(C)=O)S(=O)(=O)c3ccc(Br)cc3)cc12,i,90,i,i,i,i,90,73
Cc1ccc([C@@H]2CC=C(C(=O)O)[C@H](c3ccc(C(C)(C)C)cc3)N2S(=O)(=O)c2ccc(C)cc2)cc1,i,98,i,nt,i,i,88,i
O=Cc1ccc([B-](F)(F)F)o1,nt,nt,nt,nt,i,nt,nt,nt
COc1ccc(Nc2ncc(C(=O)N3CCC(C(N)=O)CC3)c3ccccc23)cc1,i,i,i,i,i,i,nt,nt
COC1C=CC=C(C)C(=O)NC2=CC(=O)C(N)=C(CC(C)CC(OC)C(O)C(C)C=C(C)C1OC(N)=O)C2=O (stereo not drawn),69,91,nt,nt,i,nt,97,i
COC(=O)c1c(C(=O)OC)c2ccccn2c1C(=O)c1ccccc1,i,i,i,i,i,i,nt,nt
CCOc1ncccc1C(=O)N1CCN(c2cccc(C)c2C)CC1,i,i,nt,nt,i,nt,nt,nt
Cc1oc(-c2ccc3c(c2)OCCO3)cc1C(=O)O,i,i,i,i,i,i,i,i
COc1cccc(C(=O)N[C@H](C(=O)N2CCC[C@H]2C(=O)NCCc2ccccc2Cl)C2CCCCC2)c1,nt,nt,nt,nt,i,nt,nt,nt
CCN1/C(=C2\SC(=S)N(Cc3ccccc3)C2=O)Sc2ccccc21,i,i,i,i,i,i,nt,nt
FC(F)Sc1ccc(NC(=S)N2CCN(c3ccccn3)CC2)cc1,i,i,i,nt,i,i,87,i
CCc1cccc(CC)c1NC(=S)NCCc1c(C)[nH]c2ccc(C)cc12,i,71,i,i,i,i,i,i
Cc1ccc(S(=O)(=O)c2ccc([N+](=O)[O-])o2)cc1,i,i,nt,nt,i,nt,92,i
O=C(Cc1ccc(-c2ccccc2)cc1)Nc1ccccn1,i,72,i,i,i,i,i,i
NS(=O)(=O)c1ccc(NC(=S)N2CCN(Cc3ccc(Cl)c(Cl)c3)CC2)cc1,i,i,i,i,i,i,nt,nt
SMILES,Gli-Sufu antag,NR2E3 ag-1,697 NFkB inh,NR2E3 ag-2,GalR3 antag,Jurkat NFkB inh,NR2E3 ag confirm,GAL4-VP16 luc
COC(=O)c1cc2c(c3c4cc(F)ccc4n(S(=O)(=O)c4cccc(C)c4)c13)C(=O)N(C)C2,nt,nt,nt,nt,i,nt,nt,nt
COC(=O)N1C2CCCCC2=NN(c2ccccc2)N1C(=O)OC (stereo not drawn),nt,70.7,nt,nt,i,nt,i,i
COc1ccc(C)cc1NC(=O)c1nnn(Cc2cccc(C(F)(F)F)c2)c1N,i,i,i,i,i,i,85,i
COc1ccc(C/C(N)=N/n2cnnc2)cc1,i,i,i,i,i,i,nt,nt
COc1cccc(-c2nc3nc(C)cc(C)n3c2NC2CCCC2)c1,nt,i,nt,nt,i,nt,nt,nt
CCc1cc2c(=O)[nH]c(N3CCCC3)nc2s1,i,i,i,i,i,i,nt,nt
Cc1ccccc1NC(=O)c1cc2ccccc2o1,i,i,i,i,i,i,nt,nt
Cn1cc(CNC(=O)C2CCC(=O)N(Cc3ccccc3F)C2)cn1 (stereo not drawn),i,i,i,i,i,i,nt,nt
COc1cc(/C=C(\C#N)C(=O)N2CCOCC2)ccc1OCc1ccccc1,i,i,i,i,i,i,nt,nt
COc1ccc2cc(C(C)C(=O)Nc3cccc(S(=O)(=O)N(C)C)c3)ccc2c1 (stereo not drawn),i,i,i,i,i,i,i,i
COc1ccc(N/C(N)=N/c2nc(C)cc(C)n2)cc1,nt,i,nt,nt,i,nt,nt,nt
COc1ccc(-n2cc(-c3ccc(Cl)cc3)[nH]c2=S)cc1,i,i,i,i,i,i,nt,nt
COC(=O)c1cc(CSc2nnc(NC3CCCCC3)s2)oc1C,i,i,i,i,i,i,i,i
COC(=O)[C@H](Cc1ccccc1)N1Cc2ccccc2Oc2cc(Br)ccc2S1(=O)=O,nt,nt,nt,nt,i,nt,nt,nt
CC(=O)OCC(=O)C1(O)CCC2C3CCC4=CC(=O)CCC4(C)C3(Cl)C(O)CC21C (stereo not drawn),i,i,nt,nt,i,nt,nt,nt
O=C(Nc1ccccc1)c1ccccc1NS(=O)(=O)c1ccc(Cl)s1,i,102.3,i,i,i,i,98.8,85.7
O=C(N[C@H](C(=O)N1CCC[C@H]1C(=O)NC1CCCC1)C1CCCCC1)c1ccccc1,nt,nt,nt,nt,i,nt,nt,nt
